The values below come from ChEMBL document CHEMBL1681707, “Thienopyrrole acetic acids as antagonists of the CRTH2 receptor” (Bioorg Med Chem Lett, 2011).

The target in data set [1] is T1, Prostaglandin D2 receptor 2 (Homo sapiens, UniProt Q9Y5Y4).
T1 sequence (Q9Y5Y4 whole entry): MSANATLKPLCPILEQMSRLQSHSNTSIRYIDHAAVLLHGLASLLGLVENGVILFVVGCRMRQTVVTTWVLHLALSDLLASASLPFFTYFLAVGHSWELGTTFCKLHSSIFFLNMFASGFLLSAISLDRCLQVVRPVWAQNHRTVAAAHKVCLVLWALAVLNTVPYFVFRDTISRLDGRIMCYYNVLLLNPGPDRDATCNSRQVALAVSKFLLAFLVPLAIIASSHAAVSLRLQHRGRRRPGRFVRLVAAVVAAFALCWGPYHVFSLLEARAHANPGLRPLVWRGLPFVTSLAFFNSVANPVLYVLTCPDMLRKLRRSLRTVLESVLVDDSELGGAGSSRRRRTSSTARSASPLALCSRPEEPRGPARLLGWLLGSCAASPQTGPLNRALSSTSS
In words: Displacement of [3H]PGD2 from human CRTH2 receptor expressed in HEK293 cell membranes. In short, it runs like this:
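Radioligand binding on membranes from HEK293.F cells transiently transfected with human CRTH2 cDNA. Test compounds dissolved in DMSO, run at 1% (v/v) final DMSO. PGD2 used at 1 μM final concentration. Values are means of n = 2-4 experiments.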

The target in data set [2] is T2, Prostaglandin D2 receptor (Homo sapiens, UniProt Q13258).
T2 sequence (Q13258 whole entry): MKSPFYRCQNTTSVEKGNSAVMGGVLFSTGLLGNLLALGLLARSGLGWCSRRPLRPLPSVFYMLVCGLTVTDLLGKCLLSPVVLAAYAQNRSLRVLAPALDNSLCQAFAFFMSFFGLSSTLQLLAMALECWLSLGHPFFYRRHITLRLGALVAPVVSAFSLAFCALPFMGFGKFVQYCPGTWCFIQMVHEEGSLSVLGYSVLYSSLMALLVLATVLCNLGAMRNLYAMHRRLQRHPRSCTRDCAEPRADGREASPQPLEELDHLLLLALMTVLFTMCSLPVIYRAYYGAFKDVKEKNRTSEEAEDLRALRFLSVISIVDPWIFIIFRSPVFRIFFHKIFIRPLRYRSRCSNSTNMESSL
The experiment in a line: Displacement of [3H]PGD2 from human DP1 receptor expressed in HEK293 cell membranes. The essentials:
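Radioligand binding on membranes from HEK293 cells expressing human DP-1. Test compounds dissolved in DMSO, run at 1% (v/v) final DMSO. PGD2 used at 1 μM final concentration.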

Data set [3] deals with T1, Prostaglandin D2 receptor 2. In words: Antagonist activity at human CRTH2 receptor expressed in CHO/Ga16 cells co-expressing Galpha16 protein assessed as calcium flux by FLIPR assay. The data set is classed as functional, cell-based. In short, it runs like this: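 CHO cells co-expressing Gα16 and stably transfected with human CRTH2; antagonism read as calcium flux; IC50 determined.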

Data set [4] is described as follows: Metabolic stability in rat liver microsomes assessed as compound remaining after 30 mins. Type of data set: ADME, Microsome. Conditions: read-out: Stability. In short, it runs like this:
(§1)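 Incubation with rat or human liver microsomes for 30 min. Percent of parent remaining at 30 min reported.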

A short description of data set [5]: Metabolic stability in human liver microsomes assessed as compound remaining after 30 mins. Type of data set: ADME, Microsome. Conditions: read-out: Stability. The essentials:
as §1

For data set [6], the target named is Voltage-gated inwardly rectifying potassium channel KCNH2 (Homo sapiens, UniProt Q12809). The experiment in a line: Displacement of [3H]Dofetilide from human hERG potassium channel expressed in HEK293 cell membranes.
Chain of Voltage-gated inwardly rectifying potassium channel KCNH2 (Q12809 whole entry): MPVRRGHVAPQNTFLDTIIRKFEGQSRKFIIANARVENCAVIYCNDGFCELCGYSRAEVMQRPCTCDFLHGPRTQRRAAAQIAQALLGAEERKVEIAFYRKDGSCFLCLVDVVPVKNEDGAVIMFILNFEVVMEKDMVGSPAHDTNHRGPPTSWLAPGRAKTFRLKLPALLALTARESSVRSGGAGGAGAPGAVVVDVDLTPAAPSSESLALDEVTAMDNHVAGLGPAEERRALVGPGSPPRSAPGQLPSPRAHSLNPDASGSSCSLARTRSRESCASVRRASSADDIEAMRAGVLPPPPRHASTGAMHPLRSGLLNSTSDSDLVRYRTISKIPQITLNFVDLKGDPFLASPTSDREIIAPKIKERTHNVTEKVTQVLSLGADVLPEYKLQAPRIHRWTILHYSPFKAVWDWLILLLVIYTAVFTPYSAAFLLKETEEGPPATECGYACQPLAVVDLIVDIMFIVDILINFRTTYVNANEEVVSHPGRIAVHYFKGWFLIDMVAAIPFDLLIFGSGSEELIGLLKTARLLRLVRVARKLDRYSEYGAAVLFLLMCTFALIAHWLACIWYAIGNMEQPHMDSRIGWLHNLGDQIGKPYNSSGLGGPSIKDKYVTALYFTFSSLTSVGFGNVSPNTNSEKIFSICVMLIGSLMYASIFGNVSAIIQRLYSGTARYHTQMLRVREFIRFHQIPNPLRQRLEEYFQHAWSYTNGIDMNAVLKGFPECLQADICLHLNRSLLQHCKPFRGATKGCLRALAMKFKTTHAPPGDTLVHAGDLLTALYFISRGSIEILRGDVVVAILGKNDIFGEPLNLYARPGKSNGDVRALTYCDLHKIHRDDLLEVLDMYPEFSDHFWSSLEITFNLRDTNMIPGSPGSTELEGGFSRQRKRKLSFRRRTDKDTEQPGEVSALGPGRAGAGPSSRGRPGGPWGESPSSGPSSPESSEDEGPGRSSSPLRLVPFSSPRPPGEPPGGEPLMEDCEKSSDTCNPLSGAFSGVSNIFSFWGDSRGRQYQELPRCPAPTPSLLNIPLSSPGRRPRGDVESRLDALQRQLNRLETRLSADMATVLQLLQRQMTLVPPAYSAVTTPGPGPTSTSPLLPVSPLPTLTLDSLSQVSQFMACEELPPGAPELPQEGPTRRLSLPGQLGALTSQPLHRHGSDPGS
A short description of data set [7]: Cmax in BALB/c mouse at 30 mg/kg, po administered through 0.2 % Tween 80/0.5 % HPMC formulation. The data set is classed as ADME, organism-based. Conditions: in vivo. Further details: dose 30 mg/kg, route oral. In short, it runs like this:
(§2)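 Oral dosing at 30 mpk in female BALB/c mice, given as a solution in 0.2% Tween 80/0.5% HPMC, as an early bioavailability assessment.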

Data set [8] can be described thus: AUC in BALB/c mouse at 30 mg/kg, po administered through 0.2 % Tween 80/0.5 % HPMC formulation. Type of data set: ADME, organism-based. Further details: dose 30 mg/kg, route oral. Conditions: plasma. The essentials: as §2

Take `Cc1c(CC(=O)O)c2ccsc2n1S(=O)(=O)c1ccc(S(=O)(=O)N2CCCC2)cc1`: the half-maximal inhibitory concentration (IC50) in data set [1] stood at 0.39 µM.
`Cc1c(CC(=O)O)c2ccsc2n1S(=O)(=O)c1ccccc1` gave a 50% inhibitory concentration (IC50) in data set [1] of 2.75 µM.
The same measure, in the same setting: then `Cc1c(CC(=O)O)c2ccsc2n1S(=O)(=O)c1ccc(S(=O)(=O)N2CCOCC2)cc1`, with 0.23 µM; and `Cc1c(CC(=O)O)c2ccsc2n1Cc1ccc(S(=O)(=O)N(C)C)cc1`, with 0.19 µM.
In data set [1], `Cc1c(CC(=O)O)c2ccsc2n1S(=O)(=O)c1ccc(F)cc1` had an IC50 of 1.63 µM.
Turning to `Cc1c(CC(=O)O)c2ccsc2n1Cc1ccc(S(C)(=O)=O)cc1`, the IC50 in data set [1] is 0.05 µM; in data set [2] it was > 50 µM; in data set [3] it was 0.13 µM; in data set [6], 31 µM. Further, the remaining at 0.5 h stood at 90% in data set [4] and 91% in data set [5].
`Cc1c(CC(=O)O)c2ccsc2n1Cc1ccc(S(=O)(=O)N(C)C2CCCCC2)cc1`: the IC50 in data set [1] is 0.02 µM; in data set [2], > 50 µM; in data set [6] it was 31 µM. Besides, the values for the remaining at 0.5 h in data set [4] and in data set [5] were 57% and 62%, respectively.
As to `Cc1csc2c1c(CC(=O)O)c(C)n2Cc1ccc(S(C)(=O)=O)cc1`, the IC50 in data set [1] was 1.5 µM.
The same measure, in the same setting: then `Cc1cc2c(CC(=O)O)c(C)n(Cc3ccc(S(C)(=O)=O)cc3Cl)c2s1`, with 0.33 µM; and `CS(=O)(=O)c1ccc(S(=O)(=O)n2cc(CC(=O)O)c3sccc32)cc1`, with 5 µM.
`Cc1c(CC(=O)O)c2ccsc2n1Cc1ccc(S(C)(=O)=O)cc1Cl`: the values for the IC50 in data set [1], in data set [2] and in data set [6] were 0.01 µM, > 50 µM and 45 µM, respectively. The remaining at 0.5 h in data set [4] worked out at 99%; in data set [5], 97%.
`Cc1c(CC(=O)O)c2ccsc2n1S(=O)(=O)c1ccc(C#N)cc1` came in with a half-inhibitory concentration (IC50) in data set [1] of 3 µM.
On to `Cc1c(CC(=O)O)c2ccsc2n1S(=O)(=O)c1ccc(S(C)(=O)=O)cc1`, for which the IC50 was 0.09 µM in data set [1], > 50 µM in data set [2] and > 100 µM in data set [6]. Besides, the remaining at 0.5 h in data set [4] and in data set [5] was 100% each time. Also, the highest concentration (Cmax) in data set [7] was 7800 ng/mL. The AUC in data set [8] is 16400 ng·h/mL.
Turning to `Cc1cc2c(CC(=O)O)c(C)n(Cc3ccc(S(C)(=O)=O)cc3)c2s1`, the 50% inhibitory concentration (IC50) in data set [1] is 1.8 µM.
In data set [1], `Cc1c(CC(=O)O)c2ccsc2n1Cc1ccc(S(=O)(=O)N2CCOCC2)cc1` came in with an IC50 of 0.07 µM.
Turning to `Cc1csc2c1c(CC(=O)O)c(C)n2S(=O)(=O)c1ccc(S(C)(=O)=O)cc1`, the IC50 in data set [1] is 1.3 µM.
For the molecule `CS(=O)(=O)c1ccc(S(=O)(=O)n2cc(CC(=O)O)c3ccsc32)cc1`, the IC50 in data set [1] amounted to 4 µM.
On to `Cc1c(CC(=O)O)c2ccsc2n1S(=O)(=O)c1ccc(C(F)(F)F)cc1`, for which, in data set [1], the IC50 amounted to 1.13 µM.
